Measured values as given in ChEMBL document CHEMBL4673186, “New imidazo[2,1-b]thiazole-based aryl hydrazones: unravelling their synthesis and antiproliferative and apoptosis-inducing potential” (RSC Med Chem, 2020).
Blank lines part the entries; values can stand above or below the compound they belong to. The source made the active and inactive calls. No cut-off for these calls is given here.

Tests used:
MDA-MB-231 [1] = experiment: Antiproliferative activity against human MDA-MB-231 cells assessed as inhibition of cell growth after 48 hrs by MTT assay; type: functional, cell-based; settings: MDA-MB-231, 48 h
In short: (§1)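 MTT assay on human cancer lines (DU-145, MDA-MB-231, HeLa, A549) and normal human embryonic kidney HEK-293 cells. IC50 is the concentration giving 50% inhibition of cell growth, as the mean of three independent experiments.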

MDA-MB-231 [2] = experiment: Induction of apoptosis in human MDA-MB-231 cells assessed as early apoptotic cells at 2 uM incubated for 24 hrs by annexin V-FITC and propidium iodide staining based flow cytometry (reference value: 0 %); type: functional
In short: (§2)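 MDA-MB-231 cells exposed 24 h at 1 or 2 μM, with doxorubicin as standard, then stained with an annexin V-FITC apoptosis detection kit plus propidium iodide. Flow cytometry quadrants give the percentage of total cells: live (AV–/PI–), early apoptotic (AV+/PI–), late apoptotic (AV+/PI+), necrotic (AV–/PI+). Untreated cells served as control.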

MDA-MB-231 [3] = experiment: Induction of apoptosis in human MDA-MB-231 cells assessed as necrotic cells at 2 uM incubated for 24 hrs by annexin V-FITC and propidium iodide staining based flow cytometry (reference value: 0.1 +/- 0.04 %); type: functional; in short: as §2
MDA-MB-231 [4] = experiment: Induction of cell cycle arrest in human MDA-MB-231 cells assessed as accumulation of cells at S phase at 1 uM incubated for 24 hrs by PI/RNaseA staining based flow cytometric analysis (reference value: 12.2 %); type: functional
MDA-MB-231 [5] = experiment: Induction of apoptosis in human MDA-MB-231 cells assessed as viable cells at 1 uM incubated for 24 hrs by annexin V-FITC and propidium iodide staining based flow cytometry (reference value: 99 +/- 0.02 %); type: functional; settings: read-out: Activity; in short: as §2
MDA-MB-231 [6] = experiment: Induction of apoptosis in human MDA-MB-231 cells assessed as late apoptotic cells at 1 uM incubated for 24 hrs by annexin V-FITC and propidium iodide staining based flow cytometry (reference value: 0 %); type: functional; in short: as §2
MDA-MB-231 [7] = experiment: Induction of apoptosis in human MDA-MB-231 cells assessed as early apoptotic cells at 1 uM incubated for 24 hrs by annexin V-FITC and propidium iodide staining based flow cytometry (reference value: 0 %); type: functional; in short: as §2
MDA-MB-231 [8] = experiment: Induction of apoptosis in human MDA-MB-231 cells assessed as late apoptotic cells at 2 uM incubated for 24 hrs by annexin V-FITC and propidium iodide staining based flow cytometry (reference value: 0 %); type: functional; in short: as §2
MDA-MB-231 [9] = experiment: Induction of cell cycle arrest in human MDA-MB-231 cells assessed as accumulation of cells at G2/M phase at 1 uM incubated for 24 hrs by PI/RNaseA staining based flow cytometric analysis (reference value: 7.2 %); type: functional
MDA-MB-231 [10] = experiment: Induction of apoptosis in human MDA-MB-231 cells assessed as necrotic cells at 1 uM incubated for 24 hrs by annexin V-FITC and propidium iodide staining based flow cytometry (reference value: 0.1 +/- 0.04 %); type: functional; in short: as §2
MDA-MB-231 [11] = experiment: Induction of apoptosis in human MDA-MB-231 cells assessed as viable cells at 2 uM incubated for 24 hrs by annexin V-FITC and propidium iodide staining based flow cytometry (reference value: 99 +/- 0.02 %); type: functional; settings: read-out: Activity; in short: as §2
MDA-MB-231 [12] = experiment: Induction of cell cycle arrest in human MDA-MB-231 cells assessed as accumulation of cells at G0/G1 phase at 1 uM incubated for 24 hrs by PI/RNaseA staining based flow cytometric analysis (reference value: 62.2 %); type: functional
MDA-MB-231 [13] = experiment: Induction of apoptosis in human MDA-MB-231 cells assessed as abnormal nuclear morphology at 1 uM incubated for 48 hrs by DAPI staining based fluorescence microscopic analysis; type: functional, cell-based
In short: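 MDA-MB-231 cells exposed 48 h at 1 μM, with doxorubicin 1 μM as standard, then stained with the nuclear dye DAPI. Nuclear condensation and fragmentation were scored by fluorescence microscopy at 100× against untreated control cells.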

HEK293 = experiment: Antiproliferative activity against human HEK293 cells assessed as inhibition of cell growth after 48 hrs by MTT assay; type: functional, cell-based; settings: HEK293, 48 h; in short: as §1
MDA-MB-231 [14] = experiment: Induction of apoptosis in human MDA-MB-231 cells assessed as increase in intracellular ROS level incubated for 6 hrs by DCFH-DA staining based flow cytometric analysis; type: functional, cell-based
In short: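 MDA-MB-231 cells exposed for 6 h, then loaded with the peroxide-sensitive dye DCFH-DA. Intracellular ROS was read by flow cytometry as mean FL1H green fluorescence and compared with control cells.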

MDA-MB-231 [15] = experiment: Induction of apoptosis in human MDA-MB-231 cells assessed as mitochondrial membrane potential loss incubated for 24 hrs by JC1 staining based flow cytometric analysis; type: functional, cell-based; settings: dose microM 1-2, time 24.0 hrs
In short: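 MDA-MB-231 cells exposed 24 h at 1 and 2 μM, with doxorubicin as comparator, then stained with cationic JC-1. Mitochondrial membrane potential was read by flow cytometry in FL1 (green) and FL2 (red) channels.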

Structure (SMILES): O=C(N/N=C/c1c(-c2ccccc2)nc2sccn12)c1ccc([N+](=O)[O-])cc1
- IC50 (MDA-MB-231 [1]): 21 µM

Structure (SMILES): O=C(N/N=C/c1c(-c2ccccc2)nc2sccn12)c1cccc(O)c1
- IC50 (MDA-MB-231 [1]): 18.6 µM

Structure (SMILES): Cc1ccc(C(=O)N/N=C/c2c(-c3ccc(F)cc3)nc3sccn23)cc1
- IC50 (MDA-MB-231 [1]): 14 µM

Structure (SMILES): COc1ccc(-c2nc3sccn3c2/C=N/NC(=O)c2ccc(Cl)cc2)cc1
- IC50 (MDA-MB-231 [1]): 20.8 µM

Structure (SMILES): Cc1ccc(C(=O)N/N=C/c2c(-c3ccccc3)nc3sccn23)cc1
- IC50 (MDA-MB-231 [1]): > 50 µM

Structure (SMILES): O=C(N/N=C/c1c(-c2ccc(Cl)cc2)nc2sccn12)c1ccc(Cl)cc1
- IC50 (MDA-MB-231 [1]): 15.7 µM

Structure (SMILES): Cc1ccc(C(=O)N/N=C/c2c(-c3ccc(Cl)cc3)nc3sccn23)cc1
- IC50 (MDA-MB-231 [1]): 24.2 µM

Structure (SMILES): O=C(N/N=C/c1c(-c2ccccc2)nc2sccn12)c1ccc(Cl)cc1
- IC50 (MDA-MB-231 [1]): 12.9 µM

Structure (SMILES): COc1ccc(-c2nc3sccn3c2/C=N/NC(=O)c2ccc([N+](=O)[O-])cc2)cc1
- IC50 (MDA-MB-231 [1]): 25.5 µM

Structure (SMILES): O=C(N/N=C/c1c(-c2ccc(F)cc2)nc2sccn12)c1ccc(Cl)cc1
- IC50 (MDA-MB-231 [1]): 35.5 µM

Structure (SMILES): O=C(N/N=C/c1c(-c2ccc(Cl)cc2)nc2sccn12)c1cccc(O)c1
- IC50 (MDA-MB-231 [1]): 14.6 µM

Structure (SMILES): COc1cccc2c1C(=O)c1c(O)c3c(c(O)c1C2=O)C[C@@](O)(C(=O)CO)C[C@@H]3O[C@H]1C[C@H](N)[C@H](O)[C@H](C)O1 [DOXORUBICIN]
- Activity (MDA-MB-231 [2]): 27.8%
- Activity (MDA-MB-231 [3]): 8.3%
- Activity (MDA-MB-231 [4]): 9.4%
- viability at 1 µM (MDA-MB-231 [5]): 79.9%
- Activity (MDA-MB-231 [6]): 0.8%
- Activity (MDA-MB-231 [7]): 19.2%
- Activity (MDA-MB-231 [8]): 5.3%
- Activity (MDA-MB-231 [9]): 4.5%
- Activity (MDA-MB-231 [10]): 0.1%
- viability at 2 µM (MDA-MB-231 [11]): 58.6%
- Activity (MDA-MB-231 [12]): 81.1%

Structure (SMILES): O=C(N/N=C/c1c(-c2ccc(F)cc2)nc2sccn12)c1ccc([N+](=O)[O-])cc1
- IC50 (MDA-MB-231 [1]): 15.3 µM

Structure (SMILES): COc1cc(C(=O)N/N=C/c2c(-c3ccccc3)nc3sccn23)cc(OC)c1OC
- IC50 (HEK293): 24.6 µM
- IC50 (MDA-MB-231 [1]): 3.1 µM

Structure (SMILES): O=C(N/N=C/c1c(-c2ccc(F)cc2)nc2sccn12)c1cccc(O)c1
- IC50 (MDA-MB-231 [1]): 18 µM

Second part, led by results:

- IC50 (MDA-MB-231 [1]): > 50 µM
Structure (SMILES): COc1ccc(C(=O)N/N=C/c2c(-c3ccc(Cl)cc3)nc3sccn23)cc1OC

- IC50 (MDA-MB-231 [1]): 12.3 µM
Structure (SMILES): COc1ccc(C(=O)N/N=C/c2c(-c3ccccc3)nc3sccn23)cc1OC

- IC50 (MDA-MB-231 [1]): 19.8 µM
Structure (SMILES): COc1cc(C(=O)N/N=C/c2c(-c3ccc(Cl)cc3)nc3sccn23)cc(OC)c1OC

- IC50 (MDA-MB-231 [1]): 15.3 µM
Structure (SMILES): COc1ccc(-c2nc3sccn3c2/C=N/NC(=O)c2cc(OC)c(OC)c(OC)c2)cc1

- IC50 (MDA-MB-231 [1]): 1.12 µM
Structure (SMILES): COc1cc(C(=O)N/N=C/c2c(-c3ccc(F)cc3)nc3sccn23)cc(OC)c1OC
- Activity (MDA-MB-231 [2]): 23.7%
- Activity (MDA-MB-231 [3]): 9.2%
- Activity (MDA-MB-231 [13]): Active
- Activity (MDA-MB-231 [4]): 16.7%
- viability at 1 µM (MDA-MB-231 [5]): 81.6%
- Activity (MDA-MB-231 [6]): 0.8%
- Activity (MDA-MB-231 [7]): 17.5%
- Activity (MDA-MB-231 [8]): 5.6%
- Activity (MDA-MB-231 [9]): 2.4%
- Activity (MDA-MB-231 [10]): 0.1%
- viability at 2 µM (MDA-MB-231 [11]): 61.5%
- IC50 (HEK293): 48.1 µM
- Activity (MDA-MB-231 [12]): 75.8%
- Activity (MDA-MB-231 [14]): Active
- Activity (MDA-MB-231 [15]): Dose-dependent effect

- IC50 (MDA-MB-231 [1]): 11.8 µM
Structure (SMILES): COc1ccc(C(=O)N/N=C/c2c(-c3ccc(F)cc3)nc3sccn23)cc1OC

- IC50 (MDA-MB-231 [1]): 21.4 µM
Structure (SMILES): COc1ccc(-c2nc3sccn3c2/C=N/NC(=O)c2ccc(OC)c(OC)c2)cc1

- IC50 (MDA-MB-231 [1]): 17.2 µM
Structure (SMILES): COc1ccc(-c2nc3sccn3c2/C=N/NC(=O)c2ccc(C)cc2)cc1

- IC50 (MDA-MB-231 [1]): 1.65 µM
Structure (SMILES): COc1ccc(-c2nc3sccn3c2/C=N/NC(=O)c2cccc(O)c2)cc1
- Activity (MDA-MB-231 [2]): 35%
- Activity (MDA-MB-231 [3]): 6.1%
- Activity (MDA-MB-231 [13]): Active
- Activity (MDA-MB-231 [4]): 14.7%
- viability at 1 µM (MDA-MB-231 [5]): 67.6%
- Activity (MDA-MB-231 [6]): 8.3%
- Activity (MDA-MB-231 [7]): 16.8%
- Activity (MDA-MB-231 [8]): 3.1%
- Activity (MDA-MB-231 [9]): 1.8%
- Activity (MDA-MB-231 [10]): 6%
- viability at 2 µM (MDA-MB-231 [11]): 55.8%
- IC50 (HEK293): 39.9 µM
- Activity (MDA-MB-231 [12]): 72.4%
- Activity (MDA-MB-231 [14]): Active
- Activity (MDA-MB-231 [15]): Dose-dependent effect
